One series concerns KB. As to the kind of experiment: Cytotoxicity against human KB cells assessed as cell viability after 48 hrs by neutral red uptake assay. Type of series: cell-based. The gist of the method: (§1)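 Neutral red uptake assay on human cancer lines (SK-MEL, KB, BT-549, SK-OV-3) and noncancerous mammalian cells (VERO, LLC-PK1). Highest tested concentration was 10 µg/mL.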
The subject of the next series is Pichia kudriavzevii. In words: Antifungal activity against Candida krusei assessed as growth inhibition. It is filed as functional, organism-based.
The subject of another series is Aspergillus fumigatus. In words: Antifungal activity against Aspergillus fumigatus assessed as growth inhibition. Type of series: functional, organism-based.
Another series deals with SK-OV-3. In words: Cytotoxicity against human SKOV3 cells assessed as cell viability after 48 hrs by neutral red uptake assay. Type of series: cell-based. The conditions noted are these: sk-ov-3, 48 h. The gist of the method:
as §1

The next series concerns Nakaseomyces glabratus. In words: Antifungal activity against Candida glabrata assessed as growth inhibition. Type of series: functional, organism-based.
The subject of another series is Candida albicans. In words: Antifungal activity against Candida albicans assessed as growth inhibition. It is filed as functional, organism-based.
Series [1] concerns Staphylococcus aureus. In words: Antibacterial activity against Staphylococcus aureus ATCC 29213 assessed as growth inhibition after 16-20 hrs by CLSI method. Type of series: functional, organism-based.
Another series concerns BT-549. In words: Cytotoxicity against human BT549 cells assessed as cell viability after 48 hrs by neutral red uptake assay. Type of series: cell-based. The conditions noted are these: bt-549, 48 h. The method in brief: as §1
In the next series the test system is Cryptococcus neoformans. In words: Antifungal activity against Cryptococcus neoformans ATCC 90113 assessed as growth inhibition after 70-74 hrs by CLSI method. Type of series: functional, organism-based.
A further series has as its system Vero. As to the kind of experiment: Cytotoxicity against african green monkey Vero cells assessed as cell viability after 48 hrs by neutral red uptake assay. It is filed as cell-based. The conditions noted are these: chlorocebus sabaeus. The method in brief:
as §1

A further series has as its system LLC-PK1. In words: Cytotoxicity against pig LLC-PK1 cells assessed as cell viability after 48 hrs by neutral red uptake assay. It is filed as cell-based, Sus scrofa. The settings on record: llc-pk1, 48 h. The gist of the method:
as §1

The test system of the next series is Escherichia coli. In words: Antibacterial activity against Escherichia coli ATCC 35218 assessed as growth inhibition after 16-20 hrs by CLSI method. It is filed as functional, organism-based.
Another series concerns SK-MEL. As to the kind of experiment: Cytotoxicity against human SK-MEL cells assessed as cell viability after 48 hrs by neutral red uptake assay. Type of series: cell-based. The method in brief: as §1
Series [2] has as its system Staphylococcus aureus. In words: Antibacterial activity against methicillin-resistant Staphylococcus aureus ATCC 33591 assessed as growth inhibition after 16-20 hrs by CLSI method. It is filed as functional, organism-based.
The mark [3] stands for this setting: Cryptococcus neoformans, ATCC 90113, read-out: IC50.

A word on the IC50: it is the concentration that gives 50% inhibition.

SMILES strings stand for the structures. Values after ≈ are worked out from the molar mass of the structure shown. Active and inactive are the calls of the source. Residues, ends and D or L forms follow the SMILES beside them. *: point of attachment. NHBn = c1ccc(CN*)cc1

On to `COC(=O)[C@H](Cc1c[nH]c(-c2ccc(-c3ccccc3)cc2)n1)NC(=O)[C@H](Cc1c[nH]c2ccccc12)NC(=O)OC(C)(C)C`, for which the Activity in the series on KB, with SK-OV-3, in the series with BT-549, with Vero, with LLC-PK1 and with SK-MEL was over 10 µg/mL in each case. Moreover, the “growth inhibition (GI)” value in the series with Pichia kudriavzevii, in the series with Aspergillus fumigatus, in the series with Nakaseomyces glabratus, in the series with Candida albicans and in the series on Escherichia coli was “inactive” each time. The IC50 in the series with Staphylococcus aureus [1] is 19 µg/mL (≈ 31.2 µM); in the series on Cryptococcus neoformans it was “Not Active”; in the series on Staphylococcus aureus [2] it was “Not Active”. Also, the MBC result with Staphylococcus aureus [1] and with Staphylococcus aureus [2] was “inactive” in each case. Moreover, the MIC result with Staphylococcus aureus [1], in the series with Cryptococcus neoformans and in the series on Staphylococcus aureus [2] was “inactive” in each case. Moreover, the MFC result in the series with Cryptococcus neoformans was “inactive”.
On to `COC(=O)[C@H](Cc1c[nH]c(-c2ccc(C)cc2)n1)NC(=O)[C@@H](N)Cc1c[nH]c2ccccc12`, for which the Activity in the series on KB, in the series with SK-OV-3, with BT-549, in the series on Vero, in the series on LLC-PK1 and in the series on SK-MEL was over 10 µg/mL each time. Also, the “growth inhibition (GI)” value with Pichia kudriavzevii, with Aspergillus fumigatus, in the series on Nakaseomyces glabratus, with Candida albicans and in the series with Escherichia coli was “inactive” each time. In addition, the MFC result in the series on Cryptococcus neoformans was “inactive”. For the same compound, the MIC entry in the series with Cryptococcus neoformans was “inactive”. For the same compound, the half-inhibitory concentration (IC50) with Cryptococcus neoformans (setting [3]) worked out at 11.9 µg/mL (≈ 26.7 µM).
With `CC(C)(C)OC(=O)N[C@@H](Cc1c[nH]c2ccccc12)C(=O)N[C@@H](Cc1c[nH]c(-c2ccc(C(C)(C)C)cc2)n1)C(=O)NCc1ccccc1`, the Activity with KB, in the series on SK-OV-3, with BT-549, in the series on Vero, in the series on LLC-PK1 and in the series on SK-MEL was over 10 µg/mL in each case. In addition, the “growth inhibition (GI)” value with Pichia kudriavzevii, with Aspergillus fumigatus, in the series with Nakaseomyces glabratus, with Candida albicans and in the series on Escherichia coli was “inactive” each time. Moreover, the half-maximal inhibitory concentration (IC50) is 10.2 µg/mL (≈ 15.3 µM) in the series on Staphylococcus aureus [1], “Not Active” with Cryptococcus neoformans and “Not Active” in the series with Staphylococcus aureus [2]. In addition, the MBC result with Staphylococcus aureus [1] and in the series with Staphylococcus aureus [2] was “inactive” in each case. The MIC entry in the series on Staphylococcus aureus [1], with Cryptococcus neoformans and with Staphylococcus aureus [2] was “inactive” throughout. Moreover, in the series with Cryptococcus neoformans, the MFC entry is “inactive”.
Regarding `N=C(N)NCCC[C@H](NC(=O)[C@@H](N)Cc1c[nH]cn1)C(=O)NCc1ccccc1` (H-His-Arg-NHBn), the Activity in the series with KB, with SK-OV-3, in the series with BT-549, in the series with Vero, in the series with LLC-PK1 and with SK-MEL was over 10 µg/mL in each case. Also, the “growth inhibition (GI)” value in the series on Pichia kudriavzevii, in the series with Aspergillus fumigatus, in the series on Nakaseomyces glabratus, with Candida albicans and in the series with Escherichia coli was “inactive” in each case. For the same compound, the 50% inhibitory concentration (IC50) entry in the series with Cryptococcus neoformans is on record as “Not Active”. In addition, the MFC entry in the series with Cryptococcus neoformans is “inactive”. The MIC entry in the series on Cryptococcus neoformans was “inactive”.
Turning to `COC(=O)[C@H](Cc1c[nH]c(-c2ccc(C(C)(C)C)cc2)n1)NC(=O)[C@H](Cc1c[nH]c2ccccc12)NC(=O)OC(C)(C)C`, the Activity in the series on KB, in the series with SK-OV-3, in the series on BT-549, in the series with Vero, with LLC-PK1 and in the series with SK-MEL was over 10 µg/mL each time. For the same compound, the “growth inhibition (GI)” value with Pichia kudriavzevii, with Aspergillus fumigatus, in the series on Nakaseomyces glabratus, in the series on Candida albicans and in the series on Escherichia coli was “inactive” each time. Also, the values for the IC50 in the series with Staphylococcus aureus [1], with Cryptococcus neoformans (setting [3]) and in the series on Staphylococcus aureus [2] were 15.1 µg/mL (≈ 25.6 µM), 18.7 µg/mL (≈ 31.8 µM) and “Not Active”, respectively. Moreover, the MBC entry with Staphylococcus aureus [1] and in the series with Staphylococcus aureus [2] was “inactive” each time. Besides, the MIC entry in the series on Staphylococcus aureus [1], in the series on Cryptococcus neoformans and with Staphylococcus aureus [2] was “inactive” throughout. In addition, the MFC result in the series on Cryptococcus neoformans is “inactive”.
Turning to `COC(=O)[C@H](CCCNC(=N)N)NC(=O)[C@@H](N)Cc1c[nH]c(-c2ccc(OC)cc2)n1`, the Activity in the series with KB, in the series with SK-OV-3, with BT-549, in the series with Vero, in the series with LLC-PK1 and in the series on SK-MEL was over 10 µg/mL each time. Also, the “growth inhibition (GI)” value in the series with Pichia kudriavzevii, in the series with Aspergillus fumigatus, with Nakaseomyces glabratus, in the series on Candida albicans and in the series with Escherichia coli was “inactive” each time. Besides, the IC50 entry in the series on Cryptococcus neoformans is on record as “Not Active”. In addition, the MFC result with Cryptococcus neoformans was “inactive”. For the same compound, in the series on Cryptococcus neoformans, the MIC entry is “inactive”.
As to `COC(=O)[C@H](Cc1c[nH]c(-c2cccc3ccccc23)n1)NC(=O)[C@@H](N)Cc1c[nH]c2ccccc12`, the Activity in the series on KB, with SK-OV-3, in the series on BT-549, with Vero, in the series on LLC-PK1 and in the series on SK-MEL was over 10 µg/mL in each case. The “growth inhibition (GI)” value in the series on Pichia kudriavzevii, in the series with Aspergillus fumigatus, with Nakaseomyces glabratus, in the series with Candida albicans and in the series on Escherichia coli was “inactive” each time. Also, the MFC entry with Cryptococcus neoformans is “inactive”. Moreover, in the series on Cryptococcus neoformans, the MIC result was “inactive”. In addition, the IC50 in the series on Cryptococcus neoformans (setting [3]) was 17.3 µg/mL (≈ 35.9 µM).
`Cc1ccc(-c2nc(C[C@H](NC(=O)[C@H](Cc3c[nH]c4ccccc34)NC(=O)OC(C)(C)C)C(=O)NCc3ccccc3)c[nH]2)cc1`: the Activity in the series on KB, with SK-OV-3, with BT-549, with Vero, in the series on LLC-PK1 and in the series on SK-MEL was over 10 µg/mL in each case. For the same compound, the “growth inhibition (GI)” value in the series on Pichia kudriavzevii, in the series with Aspergillus fumigatus, in the series with Nakaseomyces glabratus, in the series with Candida albicans and in the series on Escherichia coli was “inactive” in each case. The IC50 result in the series with Cryptococcus neoformans is listed as “Not Active”. For the same compound, in the series on Cryptococcus neoformans, the MFC entry is “inactive”. Also, in the series on Cryptococcus neoformans, the MIC result is “inactive”.
Take `COC(=O)[C@H](Cc1c[nH]c(-c2ccc(C(C)(C)C)cc2)n1)NC(=O)[C@@H](N)Cc1c[nH]c2ccccc12`: the Activity with KB, with SK-OV-3, in the series on BT-549, in the series with Vero, in the series with LLC-PK1 and in the series with SK-MEL was over 10 µg/mL throughout. Moreover, the “growth inhibition (GI)” value in the series with Pichia kudriavzevii, in the series with Aspergillus fumigatus, in the series on Nakaseomyces glabratus, with Candida albicans and in the series with Escherichia coli was “inactive” throughout. The MFC result in the series with Cryptococcus neoformans was “inactive”. Also, the MIC entry in the series on Cryptococcus neoformans was “inactive”. The IC50 in the series on Cryptococcus neoformans (setting [3]) was determined as 18.8 µg/mL (≈ 38.6 µM).
